From ChEMBL document CHEMBL1145784, “Three dimensional pharmacophore modeling of human CYP17 inhibitors. Potential agents for prostate cancer therapy” (J Med Chem, 2003)

Assays:
[1] = molecular target: T1, Steroid 17-alpha-hydroxylase/17,20 lyase (Homo sapiens, UniProt P05093); assay: In vitro cytochrome P450 17A1 inhibition was assayed using the rapid acetic acid releasing assay (AARA), utilizing intact P450c17-expressing Escherichia coli or P450c17-LNCaP cells as the enzyme source.
T1 sequence (P05093 whole entry): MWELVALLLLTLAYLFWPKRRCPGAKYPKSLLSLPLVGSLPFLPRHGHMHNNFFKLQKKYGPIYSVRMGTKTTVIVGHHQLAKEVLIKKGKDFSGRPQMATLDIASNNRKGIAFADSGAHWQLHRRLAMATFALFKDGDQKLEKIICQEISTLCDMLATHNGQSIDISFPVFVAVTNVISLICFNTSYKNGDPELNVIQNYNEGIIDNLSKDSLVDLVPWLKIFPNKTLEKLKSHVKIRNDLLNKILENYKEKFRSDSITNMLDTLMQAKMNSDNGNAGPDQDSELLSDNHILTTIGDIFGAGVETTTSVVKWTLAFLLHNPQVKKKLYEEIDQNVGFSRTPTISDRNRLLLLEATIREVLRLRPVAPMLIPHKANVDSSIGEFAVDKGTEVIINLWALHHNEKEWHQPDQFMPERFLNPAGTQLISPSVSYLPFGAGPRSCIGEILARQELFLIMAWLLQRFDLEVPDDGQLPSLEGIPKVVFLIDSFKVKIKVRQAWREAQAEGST
Outline: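 Enzyme source was intact E. coli expressing P450c17 or P450c17-LNCaP cells. Substrate was [21-3H]-17α-hydroxypregnenolone, and CYP17 activity was read as tritiated acetic acid released by C-21 side-chain cleavage. Each compound was tested at five or more concentrations, in triplicate. IC50 was taken directly from plots of % inhibition versus concentration and reported as the mean of triplicate experiments.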

[2] = molecular target: T1, Steroid 17-alpha-hydroxylase/17,20 lyase; assay: In vitro Cytochrome P450 17A1 inhibition in rapid acetic acid releasing assay (AARA) using intact P450c17-expressing Escherichia coli or P450c17-LNCaP cells as the enzyme source at 1 mM
Outline: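 Acetic acid releasing assay using intact P450c17-expressing E. coli or P450c17-LNCaP cells with [21-3H]-17α-hydroxypregnenolone as substrate. Activity was read as tritiated acetic acid formed from C-21 side-chain cleavage. Percent inhibition was recorded at a single inhibitor concentration of 1 mM.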

[3] = molecular target: T1, Steroid 17-alpha-hydroxylase/17,20 lyase

SMILES | IC50 [1] [nM] | also measured
C/C(=N/O)C1=CC=C2[C@@H]3CCC4=CC(=O)CC[C@]4(C)[C@H]3CC[C@]12C | 1700 | –
C/C(=N/O)[C@@]1(O)CC[C@H]2[C@@H]3CC=C4C[C@@H](O)CC[C@]4(C)[C@H]3CC[C@@]21C | 12000 | –
C[C@]12CC[C@@H](O)CC1=CC[C@@H]1[C@@H]2CC[C@]2(C)C(=C/C=N/O)CC[C@@H]12 | 320 | –
C[C@]12CC[C@H](O)CC1=CCC1C2CC[C@@]2(C)C1CC[C@H]2c1ccncn1 (some centres undefined) | 225 | –
C[C@]12CCC3C(CC=C4C[C@@H](O)CC[C@@]43C)C1C/C(=N\O)C2 (some centres undefined) | 628 | –
C[C@]12CC[C@H](O)CC1=CCC1C2CC[C@]2(C)C(n3nccn3)=CCC12 (some centres undefined) | 3700 | –
C[C@]12CCC(=O)C=C1CCC1C2CC[C@]2(C)C(n3cncn3)=CCC12 (some centres undefined) | 1200 | –
C[C@]12CC[C@H](O)CC1=CCC1C2CC[C@]2(C)C(n3cnnn3)=CCC12 (some centres undefined) | 2600 | –
C[C@]12CCC(=O)C=C1CCC1C2CC[C@]2(C)C(n3ccnc3)=CCC12 (some centres undefined) | 150 | –
C[C@]12CC[C@H](O)CC1=CCC1C2CC[C@]2(C)C(n3cncn3)=CCC12 (some centres undefined) | 800 | –
CC(=O)O[C@H]1CCC2C3C=CC4=CC(=O)C=C[C@]4(C)C3CC[C@@]21C (some centres undefined) | 660 | –
C=C1C[C@@]2(C)C(=CC1=O)CCC1C2CC[C@@]2(C)C1CC[C@]2(C)OC(C)=O (some centres undefined) | 562 | –
C[C@]12CC[C@H](O)CC1=CCC1C2CC[C@]2(C)C(c3cncnc3)=CCC12 (some centres undefined) | 500 | –
C[C@]12CCC3C(CC=C4C[C@@H](O)CC[C@@]43C)C1CCC2C/C=N/O (some centres undefined) | 450 | –
C[C@]12CCC(=O)C=C1CCC1C2CC[C@]2(C)C(n3cnc4ccccc43)=CCC12 (some centres undefined) | 915 | –
CS(=O)(=O)Nc1cc(Cc2cc(NS(C)(=O)=O)cc(C(F)(F)F)c2)cc(C(F)(F)F)c1 | – | inhibition at 1000 µM [2]: ~25%
C[C@]12CCC(=O)C=C1CCC1C2CC[C@]2(C)C(n3ccnn3)=CCC12 (some centres undefined) | 387 | –
C[C@]12CC[C@H](O)CC1=CCC1C2CC[C@]2(C)C(=N/N)/C(=N/O)CC12 (some centres undefined) | 5900 | –
C[C@]12CC[C@H](O)CC1=CCC1C2CC[C@]2(C)C(n3ccnn3)=CCC12 (some centres undefined) | 377 | –
C[C@]12CCC(=O)C=C1CCC1C2CC[C@]2(C)C(c3ccno3)=CCC12 (some centres undefined) | 1000 | –
CC(CCC(=O)OC1CC2CC=CC1C2)[C@H]1CCC2C3CC=C4C[C@@H](O)CC[C@]4(C)C3CCC21 (some centres undefined) | 617 | –
C[C@]12CC[C@H](O)CC1=CCC1C2CC[C@]2(C)C(n3ncnn3)=CCC12 (some centres undefined) | 1400 | –
C[C@]12CC[C@H](O)CC1=CC[C@@H]1[C@@H]2CC[C@]2(C)C(c3cccnc3)=CC[C@@H]12 [ABIRATERONE] | 800 | –
c1ccc(-c2ccc(C(c3ccccc3)n3ccnc3)cc2)cc1 (centres undefined) [BIFONAZOLE] | – | Ki [3]: 56.5 nM
Clc1ccc(COC(Cn2ccnc2)c2ccc(Cl)cc2Cl)cc1 (centres undefined) [ECONAZOLE] | – | Ki [3]: 325 nM
Clc1ccc(COC(Cn2ccnc2)c2ccc(Cl)cc2Cl)c(Cl)c1 (centres undefined) [MICONAZOLE] | – | Ki [3]: 243 nM
C[C@]12CC[C@H](O)CC1=CCC1C2CC[C@]2(C)/C(=N/NC(N)=O)CCC12 (some centres undefined) [NRB 03731] | 178 | –
CCC(=O)O[C@H]1CC[C@H]2[C@@H]3CCC4=CC(=O)CC[C@]4(C)[C@H]3CC[C@]12C [TESTOSTERONE PROPIONATE] | 56 | –
Clc1ccc(C(Cn2ccnc2)OCc2ccsc2Cl)c(Cl)c1 (centres undefined) [TIOCONAZOLE] | – | Ki [3]: 505 nM
